Screening data (PubChem BioAssay)
Only some compounds are listed: those with a hit (about 1.2% of all), similar ones and a draw of the others.
Dynein transport: dynein cargo transport inhibition. 3617.4 mouse cells, GR-EGFP nuclear translocation imaging; test concentration mostly 20 µM; stimulated with dexamethasone, 1 µM; stronger effect = lower value. z-score, hits read low. 220,000 compounds, 0.47% hits. AID 1381;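 active = plate z-score of nuclear minus cytoplasmic receptor signal below a set negative limit, without overly bright fluorescence or cell loss, cut at about -3.5 in these data, passing the limit was not always enough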;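 note: z-score of nuclear minus cytoplasmic ring GR-EGFP intensity difference per well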
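Also added – dexamethasone, 1.0 µM final · Buffer or medium – tet-free, stripped-serum medium · Schedule – induction 48 h, compound 1 h, agonist 30 min · Detection – formaldehyde fixation, Hoechst nuclear stain, 10x automated fluorescence imaging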
HKDC1 inhibitor: inhibitors of human hexokinase HKDC1. Q2TB90. recombinant HKDC1, G6PDH/diaphorase resazurin coupled fluorescence. inhibition, % at 20 µM. 340,000 compounds, 0.16% hits;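 active = inhibition above about 35% when tested at 20 µM, limit read from the data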;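 note: plate controls were DMSO wells with enzyme for no effect and DMSO wells lacking enzyme for full effect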
Target sequence (Q2TB90 whole entry, looked up): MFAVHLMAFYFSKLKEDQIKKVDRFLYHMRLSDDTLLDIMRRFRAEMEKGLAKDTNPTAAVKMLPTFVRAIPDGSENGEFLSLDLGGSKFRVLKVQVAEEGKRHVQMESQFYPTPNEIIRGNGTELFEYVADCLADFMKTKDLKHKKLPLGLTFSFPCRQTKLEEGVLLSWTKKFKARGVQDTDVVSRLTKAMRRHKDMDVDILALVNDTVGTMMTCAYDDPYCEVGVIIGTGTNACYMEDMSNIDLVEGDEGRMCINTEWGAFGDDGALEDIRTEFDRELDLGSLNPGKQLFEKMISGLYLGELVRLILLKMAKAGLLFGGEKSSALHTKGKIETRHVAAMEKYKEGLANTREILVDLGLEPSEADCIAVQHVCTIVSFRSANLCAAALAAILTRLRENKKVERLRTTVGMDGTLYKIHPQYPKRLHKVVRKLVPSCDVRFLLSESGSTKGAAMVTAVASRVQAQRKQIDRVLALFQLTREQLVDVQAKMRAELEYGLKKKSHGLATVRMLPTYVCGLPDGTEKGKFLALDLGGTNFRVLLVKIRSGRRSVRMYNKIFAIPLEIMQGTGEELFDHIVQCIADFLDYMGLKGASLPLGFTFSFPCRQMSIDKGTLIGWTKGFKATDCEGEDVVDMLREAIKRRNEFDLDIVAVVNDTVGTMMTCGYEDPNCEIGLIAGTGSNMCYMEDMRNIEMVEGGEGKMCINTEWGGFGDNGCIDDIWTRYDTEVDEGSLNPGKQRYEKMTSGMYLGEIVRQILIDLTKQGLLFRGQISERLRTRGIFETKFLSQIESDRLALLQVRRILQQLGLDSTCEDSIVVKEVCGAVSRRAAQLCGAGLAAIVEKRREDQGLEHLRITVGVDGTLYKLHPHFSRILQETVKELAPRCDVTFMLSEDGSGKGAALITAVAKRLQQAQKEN
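Incubation: 90 min at room temperature in dark / Material: recombinant HKDC1 (HK5) hexokinase enzyme, produced in-house / Quantity: enzyme 5 µg/mL final / Compound: one dose of 20 µM, 1% DMSO / Reagent: glucose and ATP substrates / Buffer or medium: Tris pH 8.0 buffer with MgCl2, Tween-20, BSA, BME / Technique: resorufin fluorescence at 613 nm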
Tb hexokinase: blocks Trypanosoma brucei hexokinase 1 activity; inhibition, % at 10 µM; recombinant TbHK1, G6PDH-coupled NADH A340; AID 1430; 220,000 compounds, 0.11% hits;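 active = inhibition of 50% or more in the single-dose primary screen; inactive = inhibition below 50%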
Autophagy mod: modulators of autophagy | MEF GFP-LC3 puncta imaging; test concentration mostly 10 µM | calls only at 10 µM (by protocol) | 190,000 compounds, 0.98% hits | AID 463193;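 active = percentage of spot-positive cells more than 3 SD above its plate mean, without a fluorescence outlier flag or 80% toxicity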;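 note: spot-positive cell cutoff set from DMSO-treated cells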
PERK inhibitor: inhibitors of human PERK kinase. 220,000 compounds, 0.17% hits. Q9NZJ5. CHO PERK-DD fusion, SEAP luminescence translation reporter. inhibition, % at 5.6 µM. AID 1416;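 active = inhibition above the mean inhibition of all tested compounds plus 3 SD, set separately per screening campaign, cut at about 2.9% in these data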;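 note: PERK kinase domain activated by AP20187 dimerizer at 100 nM; 0% = DMSO with dimerizer and 100% = rapamycin at 8.4 µM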
HSV augment: increases HSV replication in cells. HSV replication augmentation in cells, fold increase. AID 1956. 220,000 compounds, 0.005% hits. maximum fold increase; in the data active = maximum fold increase above about 1.5; tested in PC3 cells
* hit, by the source's call; i = inactive; / = no result shown; + = active, no number.

SMILES	Dynein transport	HKDC1 inhibitor	Tb hexokinase	Autophagy mod	PERK inhibitor	HSV augment
CC1=CC(C)(C)N(S(=O)(=O)c2ccc(C)cc2)c2ccc(C)cc21	0.62	-3.8	12.2	+	0.4	i
O=C(Nc1nc2ccc(S(=O)(=O)N3CCCC3)cc2s1)C1CCCCC1	-1.03	0.7	-6.2	+	-0.5	/
O=c1c2ccc([N+](=O)[O-])cc2ncn1CCOc1ccccc1	0.171	2.3	-6.0	i	1.6	i
CC(C)(C)OC(=O)N[C@@H](Cc1ccccc1)c1nnc(S(=O)(=O)Cc2ccccc2)o1	-4.31*	/	2.6	i	0.8	i
CC(=O)C1=C(C)NC(SCC(=O)c2ccc(C)cc2)=C(C#N)C1c1ccco1 (configuration not stated)	-0.805	/	-6.3	+	-1.5	i
N#CC(C(=O)NCc1ccccc1)c1nc2ccccc2nc1N1CCCC1 (configuration not stated)	1.8	1.0	-4.1	+	-0.1	i
CCOC(=O)C1(Cc2ccccc2)CCCN(S(=O)(=O)N(C)C)C1 (configuration not stated)	/	4.5	/	/	/	/
CCc1ccc(C2CC(=O)N3CN(c4ccccc4)CSC3=C2C#N)cc1 (configuration not stated)	1.51	15.6	-7.5	i	-0.5	i
CSCCC(NC(=O)c1ccccc1Br)C(=O)N1CCCC(C(F)(F)F)C1 (configuration not stated)	/	-6.1	/	/	/	/
O=C(CSc1ccncc1)Nc1ccc(S(=O)(=O)Nc2nccs2)cc1	0.87	-2.1	-1.2	i	0.5	i
CCN(CC(=O)NC1CCS(=O)(=O)C1)c1ccc(S(C)(=O)=O)cc1[N+](=O)[O-] (configuration not stated)	-0.891	-3.0	-4.4	+	1.7	i
N#CC(C(=O)NCCc1ccccc1)c1nc2ccccc2nc1N1CCCCC1 (configuration not stated)	0.603	1.0	1.4	i	1.2	i
CCCCCNC(=O)C(C#N)c1nc2ccccc2nc1N1CCCC1 (configuration not stated)	-0.313	2.2	2.8	+	0.4	i
O=C(N/N=C/c1cccnc1)c1ccccc1	/	-4.4	/	/	/	/
CCN(CC)c1cc(C)c2cc(NC(=O)c3cccs3)ccc2n1	-0.41	0.6	-24.6	+	0.2	i
Cc1nc(Cl)sc1C(=O)O	1.8	-2.7	55.2*	i	0.2	i
O=C(Nc1nc2ccccc2s1)c1cc2c(s1)-c1ccccc1OC2	i	-3.2	-18.5	+	1.1	i
Cc1cc(NC(=O)CSc2nnc(C3COc4ccccc4O3)o2)no1 (configuration not stated)	-0.0363	2.5	5.7	+	0.9	i
CSc1nc(O)c(C(c2ccccc2)c2c(O)nc(SC)[nH]c2=O)c(=O)[nH]1	/	-1.3	/	/	/	/
CC(C)CN(C(=O)COc1ccc(Br)cc1C=O)C1CCS(=O)(=O)C1 (configuration not stated)	/	1.8	/	/	/	/
CN(CCOc1ccc(Cl)cc1)C(=O)C1CCN(C(=O)c2ccc(Cl)cc2)CC1	/	-0.7	/	/	/	/
Cc1ccc(CNC(=O)c2ccccc2NC(=O)CSc2nnnn2C)cc1	1.19	-2.7	11.0	+	-0.1	i
Cn1nnnc1SCC(=O)Nc1ccccc1C(=O)NCc1ccccc1	-0.638	3.2	2.0	i	-0.3	i
CCOC(=O)C1CCCN(C(=O)c2ccc3ncsc3c2)C1 (configuration not stated)	/	-2.3	/	/	/	/
O=C1c2ccccc2C(=O)N1Nc1ccccc1	0.452	-5.6	-3.2	i	-0.1	/
SMILES	Dynein transport	HKDC1 inhibitor	Tb hexokinase	Autophagy mod	PERK inhibitor	HSV augment
CCOC(=O)c1c(-c2ccccc2)oc2cc(CN(C)C)c(O)c(CN(C)C)c12	-1.11	-3.9	-25.7	+	-0.9	/
CC(=O)c1cc(Cl)ccc1OCc1cccc(S(=O)(=O)N2CCOCC2)c1	/	12.3	/	/	/	/
CCOc1ccccc1C(=O)Nc1cc(OC)ccc1OC	0.921	-7.2	-1.9	+	-1.6	i
CC1=C(C)/C(=N\OS(=O)(=O)c2ccc(C)cc2)C=CC1=O	-3.65*	14.7	2.5	i	-1.4	i
C#CCn1c(=NC(=O)c2ccc(S(=O)(=O)N3CCc4ccccc4C3)cc2)sc2cc(S(N)(=O)=O)ccc21	-0.329	-15.6	-32.1	+	0.3	i
O=C(Nc1ccc(Cl)c(C(F)(F)F)c1)NC1CC2CCCC(C1)N2C1CC1 (configuration not stated)	0.759	-0.2	3.6	+	-0.7	i
Cc1cccc(N2CCN(C(=O)[C@H](C)N3C(=O)C4CC=CCC4C3=O)CC2)c1C (some centres not stated)	/	-1.9	/	/	/	/
CC(C)=CCC/C(C)=C/CCC(C)NCCN1CCNCC1 (configuration not stated)	0.413	/	12.8	+	0.3	i
COc1cccc(C(CNC(=O)C(c2ccccc2)c2ccccc2)N(C)C)c1 (configuration not stated)	/	-4.0	/	/	/	/
Cc1ccc(-n2ncc3c(N4CCCC4)ncnc32)c(C)c1	-1.37	-0.7	2.5	i	0.0	i
COc1ccc(CN=C(C)c2c(C(F)(F)F)[nH]n(-c3nc4ccccc4s3)c2=O)cc1	-0.256	-0.9	-24.1	+	0.2	i
NC(=O)C1CC2(C1)CC(C(N)=O)C2 (configuration not stated)	/	-10.7	/	/	/	/
Cc1ccc(NS(=O)(=O)c2cc(NC(=O)C(C)Oc3ccccc3)ccc2C)c(C)c1 (configuration not stated)	0.57	3.7	27.4	i	-0.6	i
COc1ccc(/C=C/C(=O)NCC(=O)N=Nc2c(O)[nH]c3ccc([N+](=O)[O-])cc23)cc1	/	9.0	/	/	/	/
COc1ccc(S(=O)(=O)NCCc2cn3nc(C)c(C)nc3n2)cc1F	/	-0.1	/	/	/	/
CCOC(=O)c1ccc(N2CCN(C(=O)c3ccccc3)CC2)c(NC(=O)c2ccco2)c1	/	-5.2	/	/	/	/
COc1ccc(Cl)cc1NC(=O)CN1C(=O)NC(Cc2c[nH]c3ccccc23)C1=O (configuration not stated)	/	-1.6	/	/	/	/
COc1ccc(NC(=O)CSc2nc(-c3ccc(C)cc3)cc(C(F)(F)F)c2C#N)cc1	0.622	3.5	-12.0	i	1.6	i
CCN(CC)S(=O)(=O)c1ccc(C(=O)NCCc2cc3c(OC)ccc(OC)c3[nH]c2=O)cc1	-0.403	28.2	-7.1	i	-0.8	/
O=C(CSc1nc2c(oc3ccccc32)c(=O)n1CC1CCCO1)NCc1ccccc1 (configuration not stated)	/	-3.1	/	/	/	/
CCOC(=O)CC1(NC(=O)c2cc(COc3cccc(OC)c3)on2)CCCCC1	/	4.3	/	/	/	/
CC(C)=CCC/C(C)=C/CC(C)(C)CNCCN1CCNCC1	i	/	20.7	i	-0.4	i
Cc1cc(NC(=O)CSc2nc(C)c(C)c(=O)[nH]2)no1	/	1.8	/	/	/	/
COc1ccc(-c2cc(C(F)(F)F)c(C#N)c(SCC(=O)Nc3nc(C)co3)n2)cc1	-0.649	-6.2	-15.2	+	1.5	i
CN(C)CCOc1nc(-c2ccccc2)nc2c1oc1ccccc12	0.702	-3.5	9.4	+	-0.1	i
O=C(CSC1=NS(=O)(=O)c2ccccc2N1)NCc1ccc(F)cc1	/	-1.2	/	/	/	/
